Activity calls are given as the source filed them. The calls are words filed in the database; no cut-off is given here.

The nature of experiment [1]: Growth inhibition of human WI38 cells by MTT assay. The format is cell-based. The note with it: WI-38. In a few lines:
(§1)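 Cells were kept as monolayers in DMEM with 10% FBS, 2 mM glutamine and antibiotics at 37 °C under 5% CO₂, and seeded at 1–3 × 10⁴ cells/mL. They were exposed for 72 h to five 10-fold dilutions (10⁻⁸–10⁻⁴ M), with DMSO solvent controls. Growth was read by MTT at 570 nm and expressed as percentage growth relative to time-zero and untreated controls. IC50 was obtained by linear regression from quadruplicates in three experiments.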
A general note: Tetrazolium dyes change colour on reduction, which living cells bring about.

For another experiment, the system named is MIA PaCa-2. Briefly: Growth inhibition of human MiaPaCa2 cells by MTT assay. The format is functional, cell-based. In a few lines:
as §1

The subject of the next experiment is Coxsackievirus B5. As to the kind of experiment: Antiviral activity against Coxsackievirus B5 in GMK cells by MTT assay. The format is functional, organism-based. Particulars: Enterovirus B. The gist of the method: (§2)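 GMK monolayers were seeded at 10⁵ cells/mL and grown in DMEM with 10% FBS. Compound dilutions from 10⁻⁴ to 10⁻¹⁰ M were added to one-day-old confluent cells, immediately followed by virus at 10 CCID50 in DMEM with 2% serum. Cell lysis was followed microscopically at 24 h and quantified by MTT, as % CPE inhibition versus infected wells without compound. EC50 is the mean of at least two independent MTT experiments.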

For a further experiment, the system named is Human echovirus 7. As to the kind of experiment: Antiviral activity against Echovirus 7 in GMK cells by MTT assay. The experiment is classed as functional, cell-based, Echovirus E7. The note with it: Enterovirus B. In a few lines: as §2
Another experiment has as its system SW-620. Briefly: Growth inhibition of human SW620 cells by MTT assay. The format is functional, cell-based. In a few lines: as §1
The subject of the next experiment is MCF7. As to the kind of experiment: Growth inhibition of human MCF7 cells by MTT assay. The experiment is classed as functional, cell-based. In a few lines:
as §1

A further experiment has as its system HeLa. As to the kind of experiment: Growth inhibition of human HeLa cells by MTT assay. The experiment is classed as functional, cell-based. In a few lines:
as §1

The test system of a further experiment is NCI-H460. As to the kind of experiment: Growth inhibition of human H460 cells by MTT assay. The format is functional, cell-based. In a few lines:
as §1

The next experiment has as its system Human adenovirus 5. As to the kind of experiment: Antiviral activity against Adenovirus 5 in HeLa cells by MTT assay. The experiment is classed as functional, organism-based. Particulars: in the assay text read “by optical evaluation of CPE” for “by MTT assay”; for EC50: Human mastadenovirus C. In a few lines: (§3)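 HeLa monolayers were seeded at 10⁵ cells/mL and grown in DMEM with 10% FBS. Compounds were serially diluted from 10⁻⁴ to 10⁻¹⁰ M and added to one-day-old confluent monolayers, which were then immediately infected at 10 CCID50 in DMEM with 2% serum. Cytopathic effect was scored by optical microscopy at 48 h and compared with untreated infected wells. EC50 is the mean of at least three independent evaluations.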

The next experiment relates to Human alphaherpesvirus 1. As to the kind of experiment: Antiviral activity against Herpesvirus 1 in HeLa cells by MTT assay. The format is functional, organism-based. Particulars: in the assay text read “by optical evaluation of CPE” for “by MTT assay”; for EC50: Human alphaherpesvirus 1, HeLa. The gist of the method: as §3

One may read the IC50 as the concentration that gives 50% inhibition. Read a low IC50 as greater potency. The EC50 is the concentration that produces a half-maximal response. High values mean lower potency in that assay, low ones higher potency in that assay. Take `c1ccc(-c2nc3cc(C4=NCCN4)ccc3[nH]2)nc1`: the IC50 in experiment [1] was 12 µM; in the experiment on MIA PaCa-2, 16 µM; in the experiment with SW-620, 19 µM; in the experiment with MCF7, 12 µM; in the experiment with HeLa, 16 µM; with NCI-H460 it was 22.5 µM. The half-maximal effective concentration (EC50) in the experiment on Coxsackievirus B5 is 4.3 µM; in the experiment with Human echovirus 7 it was 0.63 µM; with Human adenovirus 5, over 100 µM; in the experiment on Human alphaherpesvirus 1, 56.7 µM.
In the case of `N=C(N)c1ccc2[nH]c(-c3ccccn3)nc2c1`, the 50% inhibitory concentration (IC50) in experiment [1] is 59.4 µM; in the experiment with MIA PaCa-2, over 100 µM; in the experiment with SW-620, over 100 µM; in the experiment on MCF7 it was at least 100 µM; with HeLa, 82 µM; in the experiment with NCI-H460 it was over 100 µM. Also, the EC50 in the experiment on Coxsackievirus B5 is 1.7 µM; with Human echovirus 7, 3.2 µM; with Human adenovirus 5, over 100 µM; in the experiment on Human alphaherpesvirus 1, over 100 µM.
As for `COc1cc([C@@H]2c3cc4c(cc3[C@@H](O[C@@H]3O[C@@H]5CO[C@@H](C)O[C@H]5[C@H](O)[C@H]3O)[C@H]3COC(=O)[C@H]23)OCO4)cc(OC)c1O` [ETOPOSIDE], the IC50 was 2.9 µM with HeLa and 0.2 µM with NCI-H460.
For the compound `CC(C)NC(=N)c1ccc2[nH]c(-c3cccn3C)nc2c1`, the 50% inhibitory concentration (IC50) in experiment [1] is over 100 µM; in the experiment with MIA PaCa-2, over 100 µM; in the experiment on SW-620 it was over 100 µM; in the experiment with MCF7, 20 µM; in the experiment on HeLa, over 100 µM; in the experiment on NCI-H460 it was over 100 µM. The EC50 in the experiment on Coxsackievirus B5 is over 100 µM; in the experiment with Human echovirus 7 it was 23.2 µM. Moreover, the result in the experiment on Human adenovirus 5 and in the experiment on Human alphaherpesvirus 1 was inactive.
In the case of `c1ncc(-c2nc3cc(C4=NCCN4)ccc3[nH]2)[nH]1`, the IC50 in experiment [1] was over 100 µM; in the experiment on MIA PaCa-2, over 100 µM; in the experiment with SW-620, over 100 µM; in the experiment on MCF7 it was at least 100 µM; in the experiment with HeLa it was over 100 µM; with NCI-H460 it was over 100 µM. Also, the EC50 in the experiment with Coxsackievirus B5, in the experiment on Human echovirus 7 and in the experiment on Human alphaherpesvirus 1 was over 100 µM in each case. Further, the result in the experiment with Human adenovirus 5 was inactive.
`Cn1cccc1-c1nc2cc(C3=NCCN3)ccc2[nH]1`: the IC50 in experiment [1] stood at 15.6 µM; with MIA PaCa-2, 11.5 µM; with SW-620, 15 µM; in the experiment on MCF7, 5 µM; in the experiment with HeLa, 20 µM; with NCI-H460 it was 38 µM. In addition, the EC50 is over 100 µM with Coxsackievirus B5, over 100 µM in the experiment on Human echovirus 7, over 100 µM with Human adenovirus 5 and 28.5 µM in the experiment on Human alphaherpesvirus 1.
On to `CC(C)NC(=N)c1ccc2[nH]c(-c3ccccn3)nc2c1`, for which the IC50 in experiment [1] was 20.4 µM; in the experiment with MIA PaCa-2, 79 µM; with SW-620, over 100 µM; with MCF7, 50 µM; in the experiment on HeLa it was over 100 µM; in the experiment on NCI-H460, over 100 µM. Further, the concentration giving a half-maximal response (EC50) in the experiment on Coxsackievirus B5 is 2.7 µM; in the experiment with Human echovirus 7, 0.33 µM; with Human adenovirus 5, 15.2 µM; with Human alphaherpesvirus 1 it was over 100 µM.
On to `Cn1cccc1-c1nc2cc(C(=N)N)ccc2[nH]1`, for which the IC50 in experiment [1] is over 100 µM; with MIA PaCa-2, over 100 µM; in the experiment on SW-620, 84 µM; in the experiment on MCF7, 12 µM; in the experiment with HeLa, 70 µM; in the experiment with NCI-H460, over 100 µM. For the same compound, the EC50 with Coxsackievirus B5 was found to be 3.5 µM; in the experiment on Human echovirus 7, 5 µM; in the experiment with Human adenovirus 5, 5.9 µM; in the experiment on Human alphaherpesvirus 1, 30 µM.
`N=C(N)c1ccc2[nH]c(-c3cnc[nH]3)nc2c1`: the IC50 is over 100 µM in [1]; 34 µM in the experiment on MIA PaCa-2; over 100 µM in the experiment with SW-620; 7.2 µM in the experiment on MCF7; over 100 µM with HeLa; over 100 µM with NCI-H460. Moreover, the concentration for a half-maximal effect (EC50) in the experiment with Coxsackievirus B5 and in the experiment with Human echovirus 7 was over 100 µM each time. Also, the outcome with Human adenovirus 5 and with Human alphaherpesvirus 1 was inactive.
On to `CC(C)NC(=N)c1ccc2[nH]c(-c3cnc[nH]3)nc2c1`, for which the IC50 in experiment [1] is over 100 µM; in the experiment with MIA PaCa-2, over 100 µM; in the experiment on SW-620, over 100 µM; in the experiment on MCF7, 26 µM; with HeLa, over 100 µM; in the experiment with NCI-H460, over 100 µM. Also, the concentration giving a half-maximal response (EC50) in the experiment with Coxsackievirus B5, in the experiment with Human echovirus 7 and with Human alphaherpesvirus 1 was over 100 µM in each case. Also, the outcome in the experiment on Human adenovirus 5 was inactive.

These data come from ChEMBL document CHEMBL1148692, “Synthesis, antiviral and antitumor activity of 2-substituted-5-amidino-benzimidazoles” (Bioorg Med Chem, 2007).
